Assay [1] addresses T1, Polyunsaturated fatty acid 5-lipoxygenase (Homo sapiens) (UniProt P09917).
T1 sequence (whole entry): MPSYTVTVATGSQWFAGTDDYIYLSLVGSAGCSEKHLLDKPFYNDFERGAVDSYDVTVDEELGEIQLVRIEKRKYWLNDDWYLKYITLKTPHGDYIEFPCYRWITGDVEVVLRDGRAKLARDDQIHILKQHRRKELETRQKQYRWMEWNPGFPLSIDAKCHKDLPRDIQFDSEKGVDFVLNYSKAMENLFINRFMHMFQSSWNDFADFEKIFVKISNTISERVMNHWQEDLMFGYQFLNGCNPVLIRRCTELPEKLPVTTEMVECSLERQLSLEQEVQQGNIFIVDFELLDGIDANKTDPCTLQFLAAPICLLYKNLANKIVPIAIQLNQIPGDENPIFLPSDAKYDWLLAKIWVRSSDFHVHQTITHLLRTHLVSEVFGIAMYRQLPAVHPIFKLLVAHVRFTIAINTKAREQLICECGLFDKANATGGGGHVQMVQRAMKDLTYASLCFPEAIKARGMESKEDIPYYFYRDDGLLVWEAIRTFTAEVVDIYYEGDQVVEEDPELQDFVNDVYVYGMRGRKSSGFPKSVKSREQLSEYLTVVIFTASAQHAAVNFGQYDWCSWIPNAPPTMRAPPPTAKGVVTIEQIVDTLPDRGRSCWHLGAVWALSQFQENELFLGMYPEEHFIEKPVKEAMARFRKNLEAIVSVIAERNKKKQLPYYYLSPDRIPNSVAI
The assay is described as follows: Inhibition of 5-LO in human PMNL using arachidonic acid as substrate assessed as residual activity at 10 uM preincubated for 15 mins. The procedure, abridged:
(§1)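 PMNL were isolated from buffy coats by dextran sedimentation, Nycoprep centrifugation and hypotonic lysis of erythrocytes, then resuspended in PBS pH 7.4 with 1 mg/mL glucose and 1 mM CaCl₂. Cells were pre-incubated with compound for 15 min at 37 °C, then stimulated with A23187 plus AA for 10 min at 37 °C. 15-LO comes from eosinophils and 12-LO from adhering platelets in the preparation. After methanol/HCl stop and PGB₁ addition, metabolites were extracted and quantified by HPLC. Mean ± S.E.M., n = 3–4.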

The target in assay [2] is T2, Polyunsaturated fatty acid 5-lipoxygenase (Homo sapiens, UniProt P09917).
T2 sequence (P09917 whole entry): T1 sequence (whole entry)
Kind of assay: Inhibition of human recombinant 5-LO expressed in Escherichia coli BL21 using arachidonic acid as substrate after 10 mins. In a few lines: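 Purified 5-LO was diluted in PBS/EDTA and pre-incubated with compound for 5–10 min at 4 °C, then pre-warmed for 30 s at 37 °C. The reaction was started with 2 mM CaCl₂ plus AA, run 10 min at 37 °C and stopped with ice-cold methanol. Products were analysed by HPLC.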

Assay [3] concerns the target T2, Polyunsaturated fatty acid 5-lipoxygenase. The assay is described as follows: Competitive inhibition of human recombinant 5-LO expressed in Escherichia coli BL21 using 5 uM of arachidonic acid as substrate preincubated for 15 mins measured after 10 mins. The procedure, abridged: (§2)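 Purified 5-LO was pre-incubated with inhibitor or vehicle (0.1% DMSO) for 15 min at 4 °C, then warmed for 30 s at 37 °C. The reaction was started with 2 mM CaCl₂ plus AA at 2.5, 5, 10, 20 or 40 µM and run 10 min at 37 °C. Products were analysed by HPLC. Results are % of uninhibited control, mean ± S.E.M., n = 3.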

Assay [4] deals with T3, Polyunsaturated fatty acid lipoxygenase ALOX15 (Homo sapiens, UniProt P16050).
T3 sequence (P16050 whole entry): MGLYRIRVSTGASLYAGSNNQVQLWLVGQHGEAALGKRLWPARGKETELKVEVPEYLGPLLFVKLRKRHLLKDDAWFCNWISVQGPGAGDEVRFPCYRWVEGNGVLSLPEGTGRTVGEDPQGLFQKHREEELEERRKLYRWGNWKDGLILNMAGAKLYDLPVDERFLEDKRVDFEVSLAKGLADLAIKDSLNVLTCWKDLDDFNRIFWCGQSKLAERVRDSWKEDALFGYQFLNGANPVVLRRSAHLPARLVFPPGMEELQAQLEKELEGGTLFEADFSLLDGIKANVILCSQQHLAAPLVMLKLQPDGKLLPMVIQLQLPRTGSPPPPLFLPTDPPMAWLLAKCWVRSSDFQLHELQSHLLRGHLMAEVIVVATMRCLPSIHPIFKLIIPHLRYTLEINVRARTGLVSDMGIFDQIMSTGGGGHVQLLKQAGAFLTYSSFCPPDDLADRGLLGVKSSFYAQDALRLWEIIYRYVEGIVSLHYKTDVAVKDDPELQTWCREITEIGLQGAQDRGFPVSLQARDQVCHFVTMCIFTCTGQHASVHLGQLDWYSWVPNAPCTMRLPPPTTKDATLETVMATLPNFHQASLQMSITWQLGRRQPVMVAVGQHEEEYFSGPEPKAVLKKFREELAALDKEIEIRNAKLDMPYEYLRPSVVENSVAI
Kind of assay: Inhibition of 15-LO in human PMNL using arachidonic acid as substrate preincubated for 15 mins. In a few lines: as §1

Assay [5] concerns the target T2, Polyunsaturated fatty acid 5-lipoxygenase. Kind of assay: Competitive inhibition of human recombinant 5-LO expressed in Escherichia coli BL21 using 40 uM of arachidonic acid as substrate preincubated for 15 mins measured after 10 mins. In a few lines:
as §2

Assay [6] addresses T4, Polyunsaturated fatty acid lipoxygenase ALOX15 (Homo sapiens) (UniProt P16050).
T4 sequence (whole entry): T3 sequence (P16050 whole entry)
Kind of assay: Inhibition of 15-LO in human PMNL using arachidonic acid as substrate assessed as residual activity at 10 uM preincubated for 15 mins. The procedure, abridged:
as §1

The target in assay [7] is T5, Polyunsaturated fatty acid lipoxygenase ALOX12 (Homo sapiens) (UniProt P18054).
T5 sequence (whole entry): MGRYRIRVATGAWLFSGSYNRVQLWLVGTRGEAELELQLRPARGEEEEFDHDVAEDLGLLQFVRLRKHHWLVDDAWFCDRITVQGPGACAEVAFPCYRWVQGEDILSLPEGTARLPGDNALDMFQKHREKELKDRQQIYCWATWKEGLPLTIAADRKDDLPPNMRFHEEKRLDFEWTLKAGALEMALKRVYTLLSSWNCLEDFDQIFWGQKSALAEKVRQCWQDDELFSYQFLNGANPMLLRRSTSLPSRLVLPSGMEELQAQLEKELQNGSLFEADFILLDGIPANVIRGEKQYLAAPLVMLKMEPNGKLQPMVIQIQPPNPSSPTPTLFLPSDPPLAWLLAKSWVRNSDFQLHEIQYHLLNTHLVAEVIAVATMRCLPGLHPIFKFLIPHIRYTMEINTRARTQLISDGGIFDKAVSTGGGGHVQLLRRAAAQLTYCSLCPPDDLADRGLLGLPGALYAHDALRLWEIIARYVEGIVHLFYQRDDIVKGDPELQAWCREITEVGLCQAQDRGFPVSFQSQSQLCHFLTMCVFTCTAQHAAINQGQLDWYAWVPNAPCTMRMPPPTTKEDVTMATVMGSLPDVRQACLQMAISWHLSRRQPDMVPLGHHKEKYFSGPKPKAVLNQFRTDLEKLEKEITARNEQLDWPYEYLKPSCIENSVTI
Kind of assay: Inhibition of 12-LO in human PMNL using arachidonic acid as substrate assessed as residual activity at 10 uM preincubated for 15 mins. The procedure, abridged: as §1

The target of assay [8] is T6, Polyunsaturated fatty acid lipoxygenase ALOX12 (Homo sapiens, UniProt P18054).
T6 sequence (P18054 whole entry): T5 sequence (whole entry)
The assay is described as follows: Inhibition of 12-LO in human PMNL using arachidonic acid preincubated for 15 mins. The procedure, abridged:
as §1

Assay [9] addresses T2, Polyunsaturated fatty acid 5-lipoxygenase. The assay is described as follows: Inhibition of 5-LO in human PMNL using arachidonic acid as substrate preincubated for 15 mins. The procedure, abridged: as §1
Assay [10] addresses T1, Polyunsaturated fatty acid 5-lipoxygenase (Homo sapiens). Kind of assay: Inhibition of human recombinant 5-LO expressed in Escherichia coli BL21 using arachidonic acid as substrate assessed as residual activity at 10 uM after 10 mins.

Molecules are shown by their SMILES.

Broadly, the IC50 is the point on the concentration scale where inhibition reaches its midpoint. Turning to `O=C1C=C(Cc2ccc3ccccc3c2)C(=O)C=C1O`, the Activity turned out to be 5.3% in assay [1], 147% in [6], 71.9% in assay [7] and 8.7% in assay [10]. Also, the IC50 was 780 nM in assay [2]; 970 nM in assay [3]; greater than 10 µM in [4]; 310 nM in assay [5]; greater than 10 µM in assay [8]; 2300 nM in [9].

These data come from ChEMBL document CHEMBL3108770, “Discovery and biological evaluation of novel 1,4-benzoquinone and related resorcinol derivatives that inhibit 5-lipoxygenase” (Eur J Med Chem, 2013).
